Results published in ChEMBL document CHEMBL1133762, “Aureobasidins: structure-activity relationships for the inhibition of the human MDR1 P-glycoprotein ABC-transporter” (J Med Chem, 2000).
pIC50: −log10 of the molar value. Converted amounts (≈) assume the structure as drawn.

How the values were obtained:
[1] = molecular target: P-glycoprotein (ABCB1, MDR1) (Homo sapiens, UniProt P08183); assay: (§1) Human MDR1 Pgp inhibitory activity by using standard calcein-AM efflux method with the human leukemia CEM cells.; format: cell-based, CCRF-CEM; details: probe calcein-AM
Chain of P-glycoprotein (ABCB1, MDR1) (P08183 whole entry): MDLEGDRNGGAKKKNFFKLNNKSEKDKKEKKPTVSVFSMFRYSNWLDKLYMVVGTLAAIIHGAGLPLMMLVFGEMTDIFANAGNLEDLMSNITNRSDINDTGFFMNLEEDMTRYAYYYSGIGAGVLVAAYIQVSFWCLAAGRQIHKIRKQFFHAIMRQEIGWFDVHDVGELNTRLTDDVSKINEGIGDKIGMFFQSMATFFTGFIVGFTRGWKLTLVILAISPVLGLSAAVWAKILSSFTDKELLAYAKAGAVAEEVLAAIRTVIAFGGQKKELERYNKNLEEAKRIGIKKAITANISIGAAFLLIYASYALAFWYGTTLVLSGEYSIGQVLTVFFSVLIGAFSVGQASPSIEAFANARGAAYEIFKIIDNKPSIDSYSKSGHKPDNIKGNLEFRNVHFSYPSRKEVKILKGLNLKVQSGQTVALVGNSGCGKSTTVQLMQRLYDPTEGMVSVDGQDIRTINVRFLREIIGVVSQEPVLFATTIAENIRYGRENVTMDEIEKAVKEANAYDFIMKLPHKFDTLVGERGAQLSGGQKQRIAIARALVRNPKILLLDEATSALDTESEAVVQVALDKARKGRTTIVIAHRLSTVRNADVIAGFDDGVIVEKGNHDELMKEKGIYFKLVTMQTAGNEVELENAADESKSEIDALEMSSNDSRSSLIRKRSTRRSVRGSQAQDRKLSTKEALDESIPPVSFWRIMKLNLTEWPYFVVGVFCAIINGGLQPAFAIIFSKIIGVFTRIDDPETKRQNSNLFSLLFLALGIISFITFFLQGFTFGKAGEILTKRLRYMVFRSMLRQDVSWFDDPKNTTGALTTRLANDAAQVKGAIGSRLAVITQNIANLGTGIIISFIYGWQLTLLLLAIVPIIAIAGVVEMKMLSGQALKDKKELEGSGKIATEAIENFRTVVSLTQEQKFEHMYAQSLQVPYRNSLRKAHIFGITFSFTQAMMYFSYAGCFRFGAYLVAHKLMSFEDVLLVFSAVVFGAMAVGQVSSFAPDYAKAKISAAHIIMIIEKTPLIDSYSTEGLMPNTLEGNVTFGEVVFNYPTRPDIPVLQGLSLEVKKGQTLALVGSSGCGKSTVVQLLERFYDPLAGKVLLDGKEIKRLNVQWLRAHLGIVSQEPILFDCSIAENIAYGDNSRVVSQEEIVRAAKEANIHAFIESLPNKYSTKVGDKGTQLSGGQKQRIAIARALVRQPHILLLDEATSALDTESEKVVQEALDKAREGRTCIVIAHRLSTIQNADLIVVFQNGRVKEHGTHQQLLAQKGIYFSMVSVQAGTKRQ

[2] = molecular target: T1, ATP-dependent translocase ABCB1 (Homo sapiens, UniProt P08183); assay: as §1; format: cell-based, CCRF-CEM
T1 sequence (P08183 whole entry): as above

Saccharomyces cerevisiae [3] = assay: Relative antifungal activity (against Saccharomyces cerevisiae) compared to AbA
[4] = molecular target: T1, ATP-dependent translocase ABCB1; assay: Direct comparison of the antifungal activities with the relative Pgp-inhibitory potencies, calculated by comparing ug/mL IC50(or IC20).; format: functional
Saccharomyces cerevisiae [5] = assay: Minimum growth-inhibitory concentration against Saccharomyces cerevisiae ATCC 9763 by agar dilution method by the suspension of a fungi containing ~5 x 10e (7) cells/mL.; format: functional
Summary of the method: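 Agar dilution on Sabouraud–dextrose agar plates with graded compound concentrations. A loopful of yeast suspension (about 5 × 10⁷ cells/mL) was streaked on the surface. Plates were incubated at 30 °C for 3 days. MIC is the lowest concentration with no detectable growth.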

[6] = molecular target: T1, ATP-dependent translocase ABCB1
[7] = Antifungal activity was determined by its potency compared with that of AbA. Value is determined as ratio of AbA to the analogue.; format: functional
Summary of the method: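 Agar dilution MIC against S. cerevisiae ATCC 9763 on Sabouraud–dextrose agar plates containing graded compound concentrations. A loopful of about 5 × 10⁷ cells/mL suspension was streaked on the surface, and plates were incubated at 30 °C for 3 days. MIC was the lowest concentration with no detectable growth. The value is the AbA/analogue activity ratio.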

SMILES | IC20 [1] | pIC50 [2] | antifungal AbA/analogue ratio (Saccharomyces cerevisiae [3]) | Pgp AbA/analogue ratio [4] | MIC (Saccharomyces cerevisiae [5]) | pIC50 [6] | AbA/analogue ratio [7]
CC[C@@H](C)[C@@H]1NC(=O)[C@@H]2CCCN2C(=O)[C@H](Cc2ccccc2)N(C)C(=O)[C@H](Cc2ccccc2)NC(=O)[C@H](C(C)C)N(C)C(=O)[C@@H](C(C)C)OC(=O)[C@H](C(C)(C)O)N(C)C(=O)[C@H](CC(C)C)NC(=O)[C@H](C(C)C)N(C)C1=O | 0.34 µM | 5.96 | 1 | 2.1 | – | – | –
CC[C@@H](C)[C@@H]1NC(=O)[C@@H]2CCCN2C(=O)[C@H](Cc2ccccc2)N(C)C(=O)[C@H](Cc2ccccc2)NC(=O)[C@H](C(C)C)N(C)C(=O)[C@@H]([C@H](C)CC)OC(=O)[C@H](C(C)(C)O)N(C)C(=O)[C@H](CC(C)C)NC(=O)[C@H](C(C)C)N(C)C1=O [AUREOBASIDIN A] | – | – | – | – | – | 5.64 | –
CC[C@@H](C)[C@@H]1NC(=O)[C@@H]2CCCN2C(=O)[C@H](Cc2ccccc2)N(C)C(=O)[C@H](Cc2ccccc2)NC(=O)[C@H](C(C)C)N(C)C(=O)[C@@H]([C@@H](C)CC)OC(=O)CN(C)C(=O)[C@H](CC(C)C)NC(=O)[C@H](C(C)C)N(C)C1=O | – | – | – | – | – | – | <0.016

The next lines start with results.

IC20 [1] | pIC50 [2] | antifungal AbA/analogue ratio (Saccharomyces cerevisiae [3]) | Pgp AbA/analogue ratio [4] | MIC (Saccharomyces cerevisiae [5]) | SMILES | pIC50 [6] | AbA/analogue ratio [7]
0.64 µM | 5.68 | 0.25 | 1 | 1.6 µg/mL (≈ 1.41 µM) | CC[C@H](C)[C@@H]1NC(=O)[C@@H]2CCCN2C(=O)[C@@H](C)N(C)C(=O)[C@H](Cc2ccc(OCC3CCCCC3)cc2)NC(=O)[C@H](C(C)C)N(C)C(=O)[C@@H]([C@@H](C)CC)OC(=O)[C@H](C(C)(C)O)N(C)C(=O)[C@H](CC(C)C)NC(=O)[C@H](C(C)C)N(C)C1=O | – | –
2.12 µM | 5.24 | – | 0.4 | 25 µg/mL (≈ 24 µM) | CC[C@H](C)[C@@H]1NC(=O)[C@@H]2CCCN2C(=O)[C@@H](C)N(C)C(=O)[C@H](Cc2ccc(O)cc2)NC(=O)[C@H](C(C)C)N(C)C(=O)[C@@H]([C@@H](C)CC)OC(=O)[C@H](C(C)(C)O)N(C)C(=O)[C@H](CC(C)C)NC(=O)[C@H](C(C)C)N(C)C1=O | – | –
> 31 µM | < 4.51 | < 0.016 | < 0.1 | > 25 µg/mL | CC[C@H](C)[C@@H]1NC(=O)[C@@H]2CCCN2C(=O)[C@@H](C)N(C)C(=O)[C@H](CO)NC(=O)[C@H](C(C)C)N(C)C(=O)[C@@H]([C@@H](C)CC)OC(=O)[C@H](C(C)(C)O)N(C)C(=O)[C@H](CC(C)C)NC(=O)[C@H](C(C)C)N(C)C1=O | – | –
